This excerpt belongs to a sample that is enriched for hits.
TbMetRS inhib – Trypanosoma brucei MetRS inhibition; purified T. brucei MetRS, ATP depletion, Kinase-Glo luminescence; inhibition, % at 11.9 µM; 0.4% of 360,000 active;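 active = inhibition above a per-plate cutoff of the control wells' mean inhibition plus 3 SD, cut at about 5.5% in these data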;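 also: 0% = DMSO wells median and 100% = median of wells with control inhibitor compound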
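Material: parasite MetRS enzyme / Replication: singlicate, one well per compound / Signal: luminescence of leftover ATP / Schedule: 2 h aminoacylation at 25 °C after 15 min preincubation / Medium: HEPES-MgCl2-KCl buffer plus DTT, spermine, BSA, pyrophosphatase / Doses: 11.9 µM single point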
CHOP UPR activ – apoptotic UPR (CHOP) activation. CHO-CHOP luciferase reporter, luminescence; percent of tunicamycin response over DMSO baseline. 0.34% of 330,000 active. AID 449763. activation, % at 10 µM;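 active = at 10 µM dose, activation of 40% or more, normalized to positive control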;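 also: 100% = tunicamycin at 10 µg/mL and 0% = DMSO alone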
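System: CHO CHOP reporter cells. Amount: 500 cells per well. Buffer or medium: F12 medium, 10% FBS. Compound dosing: one dose, 10 µM in 0.5% DMSO. Incubation: 6 h compound exposure at 37 °C after overnight seeding. Technique: Steady-Glo luciferase luminescence. Benchmarks: tunicamycin and DMSO controls.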
UPR XBP1 act – activators of adaptive arm of unfolded protein response (XBP1); 0.33% of 330,000 active; activation, % at 20 µM; AID 463104; CHO-XBP1 luciferase reporter, IRE1-XBP1 UPR activation, luminescence; percent of tunicamycin response, DMSO as zero;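 active = versus positive control, 20 µM dose yields 30% or more activation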;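 also: 100% = tunicamycin at 10 µg/mL and 0% = DMSO only wells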
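Material – CHO cell line with stable XBP1 luciferase reporter · Buffer or medium – F12 plus 10% FBS · Compound – single point, 20 µM final compound, 1% DMSO · Schedule – 16-18 h cell attachment at 37 °C, then 6 h compound exposure · Signal – Steady-Glo luminescence read · Benchmarks – high control tunicamycin 10 µg/mL final, low control DMSO vehicle only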
V-ATPase pH – regulators of yeast V-ATPase proton transport | response, % at 10 µM | AID 504577 | 0.37% of 350,000 active | S. cerevisiae, pHLuorin cytosolic pH fluorescence; in the data active = response mostly above about 7.3%, no sharp cut-off; inactive = mostly below about 5.4%; also: actives read high
CHOP inhibitor – inhibitors of CHOP induction in ER stress response; CHO-K1 CHOP-promoter luciferase, tunicamycin-induced, 15-18 h; inhibition, % at 10 µM; 3.8% of 220,000 active; AID 2732;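 active = compounds that reduced the stress-induced luciferase reporter signal by more than about 70% of percent inhibition, limit read from the data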;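 also: 0% = tunicamycin plus vehicle and 100% = wells without tunicamycin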
Active calls of the source: *; . = no result given.

SMILES | TbMetRS inhib | CHOP UPR activ | UPR XBP1 act | V-ATPase pH | CHOP inhibitor
Cc1ccccc1CNC(=O)c1ccc2nc([C@@H]3O[C@H](CO)[C@H](O)[C@H](O)[C@H]3O)[nH]c2c1 | 0 | . | . | . | .
Cc1cc(C)nc(NS(=O)(=O)c2ccc(NC(=O)CCC(=O)O)cc2)n1 | 0 | 1 | 0 | 3 | .
NNC(=O)c1cc(-c2cccs2)nc2ccccc12 | 0 | 4 | 0 | -102 | 17
CC(=O)Nc1ccc(S(=O)(=O)N(C)c2ccc(OCCOc3ccccc3F)cc2)cc1 | 0 | 1 | -3 | -1 | .
CCCNc1nc(Nc2ccc(C)cc2)nc(N2CCCC2)n1 | -1 | 1 | 1 | -4 | 70*
Oc1[nH]c2ccc(Br)cc2c1N=Nc1ccc(F)cc1 | -1 | 3 | -2 | 2 | .
O=C(Nc1cccc(NC(=O)c2ccco2)c1)c1cccc(Br)c1 | 0 | 0 | -3 | 4 | .
O=C(O)c1ccc(OCc2occc2C(=O)O)cc1 | -1 | 2 | -1 | 17* | -137
COc1ccc(-c2cc(-c3cccs3)c(C#N)c(SCC(=O)NCc3ccco3)n2)cc1 | 0 | 3 | 6 | -5 | .
CCOC(=O)c1c(C)oc2c1c(C=NCc1ccccn1)c(O)c1ccccc12 | 0 | . | . | 1 | 82*
CCN1CCN(CC(=O)Nc2cc3c(cc2C(C)=O)OCO3)CC1 | 0 | 3 | -3 | -2 | 4
CC(C)(C)c1csc(NC(=O)c2cccs2)n1 | 0 | 5 | 4 | 4 | 71*
Cc1ccc(CNC(=O)Nc2ccc3c(c2)N(C)C(=O)CS3)cc1 | -1 | -1 | -2 | 1 | 8
O=C(/C=C/c1ccc(Cl)cc1Cl)NCc1ccncc1 | 8.9* | 5 | 0 | -5 | 8
COc1ccc(C(=O)Nc2cccc(/C=C(\CCC(=O)O)c3nc4ccccc4s3)c2)cc1 | 0 | 1 | -1 | 1 | 83*
Cc1ccc(-c2nnnn2-c2ccc(C)cc2)cc1 | -1 | 1 | 1 | 6 | 7
Cc1ccc(C(=O)O/N=C(\N)c2ccccn2)cc1 | -2 | -9 | -16 | 1 | .
CC1=CCC(/C=N\Nc2nnc3c(n2)[nH]c2ccccc23)CC1 (stereo not drawn) | . | 1 | 0 | . | -22
Cc1cccc(NC2=NCC(=O)N2Cc2ccccc2)c1 | 0 | 1 | 1 | 0 | 57
Cc1ccc(OCCn2c(=O)n(C)c3ccccc32)cc1 | 0 | 4 | -1 | -2 | -32
Nc1ccn(C2OC(COC(=O)C34CC5CC(CC(C5)C3)C4)C(O)C2O)c(=O)n1 (stereo not drawn) | 0 | . | . | -3 | .
COc1ccc(N2CCN(C(CNC(=O)C(=O)NCCC3=CCCCC3)c3ccco3)CC2)cc1 (stereo not drawn) | 0 | 2 | 21 | -2 | 87*
Nc1nc2c(ncn2[C@@H]2O[C@H](CNCc3cnc(N4CCOCC4)s3)[C@@H](O)[C@H]2O)c(=O)[nH]1 | -1 | . | . | . | .
CCSc1nc2ccccc2n1CC(N)=O | 1 | 1 | -2 | 1 | 16
Cc1nn(-c2ccccc2)c(Cl)c1C(=O)Nc1nnc(C2CCCC2)s1 | -1 | 1 | -4 | -1 | 80*
SMILES | TbMetRS inhib | CHOP UPR activ | UPR XBP1 act | V-ATPase pH | CHOP inhibitor
CN(C)c1ccc(/C=C/c2ccc3ccccc3[n+]2C)cc1 | -3 | 9 | 2 | 2 | 70*
CCOC(=O)c1ccc(NC(=O)CCc2nc(-c3ccc(Cl)cc3)no2)cc1 | 0 | -3 | 1 | 1 | 73*
O=C1c2ccccc2C(=O)C12OC2c1ccc(Cl)cc1Cl (stereo not drawn) | -1 | . | . | 0 | 88*
CCOc1ccc(OCCSc2nc3ccccc3[nH]2)cc1 | 0 | -2 | -2 | 1 | 36
O=C(Nc1ccc(NC(=O)c2cc3ccccc3o2)cc1)c1ccc2c(c1)OCCO2 | -1 | -2 | 1 | -3 | 72*
O=C(/C=C/c1ccco1)NC(=S)Nc1ccc(N2CCOCC2)c(Cl)c1 | -1 | -2 | 6 | -1 | 75*
Cc1ccc(SCCNC(=S)Nc2ccc(C)c(C)c2)cc1 | -1 | -2 | -3 | 6 | 75*
CCN(CC(=O)Nc1c(C(=O)OC)[nH]c2ccc(Cl)cc12)c1ccc2c(c1)OCO2 | -1 | 1 | -4 | -1 | 58
ON=C1c2ccccc2-c2ccccc21 | 0 | 4 | 2 | -1 | .
